Source: PubChem
The sample as a whole holds a higher share of hits than the screen did.
HCT116 PTEN-null – growth suppression of PTEN-null HCT116, primary screen, cell-based, CellTiter-Glo; HCT116 PTEN-null viability, 60 h; hits give low values; viability, % at 10 µM; 1.2% of 140,000 active;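 active = viability at or below a set limit, 4 SD under the median of all tested compounds, cut at about 3.7% in these data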;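 also: PTEN knockout HCT116 line with beta catenin targeted HCT116 as companion control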
Lung fibro prol – antiproliferative effect on LL 47 fibroblasts – human, LL 47 cells, CellTiter-Glo luminescence, primary screen; LL 47 human lung fibroblast viability, ATP luminescence; hits give low values; viability, % at 10 µM; 1.1% of 85,000 active; AID 719, 2007;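 active = viability at or below 50% in the single dose screen; inactive = viability above 50%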;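 also: compound exposure lasted 72 h before the ATP readout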
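Material: human lung fibroblast line LL 47, low passage; Evaluation: viability percentage against median untreated-cell control; Buffer or medium: 15% FBS in IMEM; Incubation: 72 h compound exposure at 37 °C after overnight plating; Dosing: 0.1% DMSO in all compound wells; Measured by: CellTiter-Glo luminescence.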
bCat KO growth – primary screen for growth suppressors in beta-catenin knockout HCT116 cells (colon tumor, human). HCT116 beta-catenin knockout viability, CellTiter-Glo, 60 h; hits give low values. viability, % at 10 µM. 1.5% of 140,000 active. AID 818, 2007;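 active = viability at or under a set limit, the compound median less 4 SD, cut at about 6% in these data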
HUVEC inhibit – inhibitors of HUVEC proliferation, primary screen, cell-based, 384-well; viability, % at 10 µM (by protocol); CellTiter-Glo luminescence, 72 h; hits give low values; 1.1% of 86,000 active; AID 648, 2007;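 active = viability at or below 30%; inactive = viability above 30%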
H69AR inhibit – proliferation blockers of H69AR lung cancer cells, primary screen, cell-based, human, 86K library. viability, % at 10 µM. H69AR lung tumor viability, ATP luminescence, 72 h; hits give low values. 6% of 85,000 active. AID 598, 2007;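 active = viability at or below 40%; inactive = viability above 40%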;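 also: multidrug resistant small cell line overexpressing MRP-1 efflux transporter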
A number is an active result.

Screening CC1CN(S(=O)(=O)c2cccc(C(=O)OCC(=O)c3cccs3)c2)CC(C)O1 (stereo not drawn) returned HCT116 PTEN-null inactive, Lung fibro prol inactive, bCat KO growth inactive, HUVEC inhibit inactive and H69AR inhibit inactive.
O=C(Nc1nc2ccccc2s1)c1cc2c(s1)-c1ccccc1OC2 was read as HCT116 PTEN-null inactive, Lung fibro prol 30.4, bCat KO growth inactive, HUVEC inhibit inactive and H69AR inhibit 17.7.
`Cc1nc([N+](=O)[O-])c(Br)n1CC(=O)c1ccc(Br)cc1` gave HCT116 PTEN-null inactive, Lung fibro prol 25, bCat KO growth 3.0, HUVEC inhibit inactive and H69AR inhibit -0.4.
For COc1ccc(-n2nnnc2SCC(=O)c2cccc(OC)c2)cc1 the results were HCT116 PTEN-null inactive, Lung fibro prol inactive, bCat KO growth inactive, HUVEC inhibit inactive and H69AR inhibit inactive.
Screening CCOC(=O)CSc1nnc(NC(=O)c2cccc([N+](=O)[O-])c2C)s1 returned HCT116 PTEN-null inactive and bCat KO growth inactive.
Screening CCOc1ccc2nc(NC(=O)COC)sc2c1 returned HCT116 PTEN-null inactive, Lung fibro prol inactive, bCat KO growth inactive, HUVEC inhibit inactive and H69AR inhibit inactive.
Cc1nnc(Sc2nc3c(c(=O)n(C)c(=O)n3C)n2Cc2ccc(Cl)cc2)s1 was read as HCT116 PTEN-null inactive and bCat KO growth inactive.
CCN(CC)S(=O)(=O)c1ccc(N2C(=O)CC2(/C=C/c2ccccc2)C(=O)NC2CCCC2)cc1 (stereo not drawn) was read as HCT116 PTEN-null inactive and bCat KO growth inactive.
For O=C(CSc1ccc(Cl)cc1)Nc1ccc(-c2nc3ccccc3[nH]2)cc1 the results were HCT116 PTEN-null inactive and bCat KO growth inactive.
For N#Cc1c(NCCN)nc(-c2ccco2)c2c1CCCC2 the results were HCT116 PTEN-null inactive, Lung fibro prol 41, bCat KO growth inactive, HUVEC inhibit inactive and H69AR inhibit 7.1.
`O=C(Nc1cccc(F)c1)NC1CC2CCCC(C1)N2C1CC1` (stereo not drawn) gave HCT116 PTEN-null inactive, Lung fibro prol inactive, bCat KO growth inactive, HUVEC inhibit inactive and H69AR inhibit inactive.
For O=C(Nc1ccc(-c2nc3ccc(NC(=O)c4cccs4)cc3[nH]2)cc1)c1cccs1 the results were HCT116 PTEN-null inactive, Lung fibro prol 41.3, bCat KO growth inactive, HUVEC inhibit 4.1 and H69AR inhibit 3.1.
Screening CCCOc1ccc(C(=O)NCC(c2ccco2)N(C)C)cc1 (stereo not drawn) returned HCT116 PTEN-null inactive and bCat KO growth inactive.
For Cc1ccc(NC(=O)CSc2n[nH]c(=O)n2C2CC2)cc1S(=O)(=O)N1CCOCC1 the results were HCT116 PTEN-null inactive and bCat KO growth inactive.
CC1Nc2nc(NC(=O)C(C)(C)C)[nH]c(=O)c2N(C)C1C (stereo not drawn) was read as HCT116 PTEN-null inactive and bCat KO growth inactive.
`COc1ccc(OC)c(-n2nnnc2SCC(=O)Nc2ccc3c(c2)OCCO3)c1` gave HCT116 PTEN-null inactive, Lung fibro prol inactive, bCat KO growth inactive, HUVEC inhibit 18 and H69AR inhibit inactive.
`O=C(CCc1ccccc1)Nc1nnc(-c2cccs2)o1` gave HCT116 PTEN-null inactive, Lung fibro prol inactive, bCat KO growth inactive, HUVEC inhibit inactive and H69AR inhibit inactive.
Cc1ccc(-n2c(C)cc(C3N=C(N)Nc4nc5ccccc5n43)c2C)c(C)c1 (stereo not drawn) was read as HCT116 PTEN-null inactive, Lung fibro prol inactive, bCat KO growth inactive, HUVEC inhibit 16 and H69AR inhibit 33.
For O=S(=O)(c1ccc2nc(SCc3ccc(Cl)cc3)[nH]c2c1)N1CCOCC1 the results were HCT116 PTEN-null inactive and bCat KO growth inactive.
Screening CCOC(=O)C(C)(C)N(Cc1ccc(C)cc1)S(=O)(=O)c1ccc(Cl)c([N+](=O)[O-])c1 returned HCT116 PTEN-null 0.8 and bCat KO growth 0.9.
Screening O=C(CN1CCN(c2ncccn2)CC1)NCc1ccccc1 returned HCT116 PTEN-null inactive, Lung fibro prol inactive, bCat KO growth inactive, HUVEC inhibit inactive and H69AR inhibit inactive.
For Cc1nc2nc(C)c(CCC(=O)NCc3ccc4c(c3)OCO4)c(C)n2n1 the results were HCT116 PTEN-null inactive, Lung fibro prol inactive, bCat KO growth inactive, HUVEC inhibit inactive and H69AR inhibit 26.4.
Screening CCOCCOC(=O)c1ccc(-n2cncn2)nc1 returned HCT116 PTEN-null inactive, Lung fibro prol inactive, bCat KO growth inactive, HUVEC inhibit inactive and H69AR inhibit inactive.
`CC(C)n1cc(/C=C(\C#N)S(=O)(=O)c2ccccc2)c2ccccc21` gave HCT116 PTEN-null inactive, Lung fibro prol inactive, bCat KO growth inactive, HUVEC inhibit inactive and H69AR inhibit 34.
Screening CC(C)C1N=C(c2ccc3c(c2)OCO3)CC(c2ccccc2O)N1 (stereo not drawn) returned HCT116 PTEN-null inactive, Lung fibro prol inactive, bCat KO growth 5.8, HUVEC inhibit inactive and H69AR inhibit 2.1.
For CCc1nnc(NC(=O)CSc2nnc(COc3ccccc3)n2-c2ccc(C)cc2)s1 the results were HCT116 PTEN-null inactive, Lung fibro prol inactive, bCat KO growth inactive, HUVEC inhibit inactive and H69AR inhibit inactive.
`O=C(NCc1ccco1)c1cccc(NS(=O)(=O)c2ccccc2F)c1` gave HCT116 PTEN-null inactive and bCat KO growth inactive.
`Cc1ccccc1CS(=O)(=O)c1cnc2ccccc2n1` gave HCT116 PTEN-null inactive, Lung fibro prol inactive, bCat KO growth inactive, HUVEC inhibit inactive and H69AR inhibit 16.
CCC(O)CNc1nc(-n2nc(C)cc2C)nc2sc3c(c12)CCCC3 (stereo not drawn) was read as Lung fibro prol inactive, HUVEC inhibit inactive and H69AR inhibit 8.4.
CCCC1=Nc2cc(C(=O)NCCCOCC)ccc2Sc2ccccc21 was read as HCT116 PTEN-null inactive, Lung fibro prol inactive, bCat KO growth inactive, HUVEC inhibit inactive and H69AR inhibit 33.
Cc1cc(NCCN2CCOCC2)n2nc(C)c(-c3ccccc3)c2n1 was read as HCT116 PTEN-null inactive, Lung fibro prol inactive, bCat KO growth inactive, HUVEC inhibit inactive and H69AR inhibit 27.
Screening Cc1cc2occ(CC(=O)OCC(=O)Nc3sc4c(c3C#N)CCC(C)C4)c2cc1C (stereo not drawn) returned HCT116 PTEN-null inactive and bCat KO growth inactive.
For CCc1ccc(N2C(=O)c3sc4nnc(-c5ccccc5)c(=O)n4c3C2=O)cc1 the results were HCT116 PTEN-null inactive, Lung fibro prol inactive, bCat KO growth inactive, HUVEC inhibit inactive and H69AR inhibit 30.
Screening CC(NC(=S)Nc1c(Br)cccc1OC(F)F)C(C)(C)C (stereo not drawn) returned HCT116 PTEN-null inactive and bCat KO growth inactive.
Screening O=C(O)CCCNC(=O)c1cccc(C(=O)NCCCC(=O)O)n1 returned HCT116 PTEN-null inactive and bCat KO growth inactive.
